The source made the active and inactive calls. The calls are words filed in the database; no cut-off is given here.
Biological target: T1, Tyrosinase (Agaricus bisporus) (UniProt O42713)
T1 sequence (whole entry): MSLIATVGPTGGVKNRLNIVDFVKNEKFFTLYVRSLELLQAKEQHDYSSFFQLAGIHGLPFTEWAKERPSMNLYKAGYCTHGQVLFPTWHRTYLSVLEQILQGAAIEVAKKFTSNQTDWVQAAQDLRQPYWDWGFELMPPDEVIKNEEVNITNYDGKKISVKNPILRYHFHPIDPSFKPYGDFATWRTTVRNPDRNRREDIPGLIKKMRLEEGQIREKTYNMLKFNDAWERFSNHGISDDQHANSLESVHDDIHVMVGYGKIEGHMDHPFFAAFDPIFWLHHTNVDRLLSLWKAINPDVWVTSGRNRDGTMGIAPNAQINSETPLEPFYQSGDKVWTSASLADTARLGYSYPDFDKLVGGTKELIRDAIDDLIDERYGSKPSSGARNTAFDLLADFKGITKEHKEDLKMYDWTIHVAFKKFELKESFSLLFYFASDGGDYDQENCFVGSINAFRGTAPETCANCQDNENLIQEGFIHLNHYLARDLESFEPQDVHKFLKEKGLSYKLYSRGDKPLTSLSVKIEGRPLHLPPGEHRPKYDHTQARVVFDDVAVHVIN
Assay: Irreversible inhibition of mushroom tyrosinase assessed as oxidation of L-DOPA at 1 mmol/L […]
Conditions: not given
How it was run: (§1)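 Mushroom tyrosinase was run with L-DOPA as substrate. Enzyme concentration was varied at fixed inhibitor levels of 0, 0.5, 0.8 and 1.0 mmol/L. Rate (V) was plotted against enzyme concentration [E] for each inhibitor level to judge whether inhibition was reversible or irreversible.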

`CC(=O)OC[C@H]1O[C@@H](Oc2ccc(C=C3C(=O)NC(=S)NC3=O)cc2O)[C@H](OC(C)=O)[C@@H](OC(C)=O)[C@@H]1OC(C)=O` was tested, and the inhibition was “Active”.

Biological target: T2, Tyrosinase (Agaricus bisporus, UniProt O42713)
T2 sequence (O42713 whole entry): T1 sequence (whole entry)
Assay: Inhibition of diphenolase activity of mushroom tyrosinase
Conditions: not given

`CC(=O)OC[C@H]1O[C@@H](Oc2ccc(C=C3C(=O)NC(=O)NC3=O)cc2)[C@H](OC(C)=O)[C@@H](OC(C)=O)[C@@H]1OC(C)=O` and `CC(=O)OC[C@H]1O[C@@H](Oc2ccc(C=C3C(=O)NC(=O)NC3=O)cc2)[C@H](OC(C)=O)[C@H](OC(C)=O)[C@@H]1OC(C)=O` are within 1.5-fold of each other in IC50: 1270 µM for the first, 1500 µM for the second.

First: CC(=O)OC[C@H]1O[C@@H](Oc2ccc(C=C3C(=O)NC(=S)NC3=O)cc2O)[C@H](OC(C)=O)[C@@H](OC(C)=O)[C@@H]1OC(C)=O
Second: CC(=O)OC[C@H]1O[C@@H](Oc2ccc(C=C3C(=O)NC(=O)NC3=O)cc2O)[C@H](OC(C)=O)[C@@H](OC(C)=O)[C@@H]1OC(C)=O
The IC50 of the first is 2.6-fold lower: 50 µM for the first, 130 µM for the second.

First: CC(=O)OC[C@H]1O[C@@H](Oc2cccc(C=O)c2)[C@H](OC(C)=O)[C@@H](OC(C)=O)[C@@H]1OC(C)=O
Second: CC(=O)OC[C@H]1O[C@@H](Oc2ccc(C=O)cc2)[C@H](OC(C)=O)[C@H](OC(C)=O)[C@@H]1OC(C)=O
The IC50 of the first is higher: over 3000 µM for the first, 780 µM for the second. The second is the more potent here.

`CC(=O)OC[C@H]1O[C@@H](Oc2ccc(C=C3C(=O)NC(=S)NC3=O)cc2)[C@H](OC(C)=O)[C@H](OC(C)=O)[C@@H]1OC(C)=O` and `CC(=O)OC[C@H]1O[C@@H](Oc2ccc(C=C3C(=O)NC(=S)NC3=O)cc2)[C@H](OC(C)=O)[C@@H](OC(C)=O)[C@@H]1OC(C)=O` are within 1.5-fold of each other in IC50: 340 µM for the first, 230 µM for the second.

`O=C1NC(=O)C(=Cc2ccc(O[C@@H]3O[C@H](CO)[C@@H](O)[C@@H](O)[C@H]3O)cc2)C(=O)N1` and `O=C1NC(=S)NC(=O)C1=Cc1ccc(O[C@@H]2O[C@H](CO)[C@@H](O)[C@@H](O)[C@H]2O)cc1` are within 1.5-fold of each other in IC50: 1630 µM for the first, 1160 µM for the second.

Compared with `CC(=O)OC[C@H]1O[C@@H](Oc2ccc(C=O)cc2O)[C@H](OC(C)=O)[C@@H](OC(C)=O)[C@@H]1OC(C)=O`, `CC(=O)OC[C@H]1O[C@@H](Oc2ccc(C=O)c(O)c2)[C@H](OC(C)=O)[C@@H](OC(C)=O)[C@@H]1OC(C)=O` is higher in IC50: 430 µM for the first, over 3000 µM for the second.

Compared with `CC(=O)OC[C@H]1O[C@@H](Oc2cccc(C=C3C(=O)NC(=S)NC3=O)c2)[C@H](OC(C)=O)[C@@H](OC(C)=O)[C@@H]1OC(C)=O`, `CC(=O)OC[C@H]1O[C@@H](Oc2cccc(C=C3C(=O)NC(=O)NC3=O)c2)[C@H](OC(C)=O)[C@@H](OC(C)=O)[C@@H]1OC(C)=O` is higher in IC50: 870 µM for the first, over 3000 µM for the second. The first is the more potent here.

Compared with `CC(=O)OC[C@H]1O[C@@H](Oc2ccc(C=C3C(=O)NC(=O)NC3=O)c(O)c2)[C@H](OC(C)=O)[C@@H](OC(C)=O)[C@@H]1OC(C)=O`, `CC(=O)OC[C@H]1O[C@@H](Oc2ccc(C=C3C(=O)NC(=S)NC3=O)c(O)c2)[C@H](OC(C)=O)[C@@H](OC(C)=O)[C@@H]1OC(C)=O` is 6.2-fold lower in IC50: 1730 µM for the first, 280 µM for the second. The second is the more potent here.

Going from `CC(=O)OC[C@H]1O[C@@H](Oc2ccccc2C=O)[C@H](OC(C)=O)[C@@H](OC(C)=O)[C@@H]1OC(C)=O` to `CC(=O)OC[C@H]1O[C@@H](Oc2ccccc2C=C2C(=O)NC(=S)NC2=O)[C@H](OC(C)=O)[C@@H](OC(C)=O)[C@@H]1OC(C)=O`, the IC50 falls from over 3000 µM to 430 µM.

In the case of `CC(=O)OC[C@H]1O[C@@H](Oc2ccccc2C=C2C(=O)NC(=O)NC2=O)[C@H](OC(C)=O)[C@@H](OC(C)=O)[C@@H]1OC(C)=O`, the IC50 is reported as over 3000 µM.

Biological target: T1, Tyrosinase (Agaricus bisporus)
Conditions: 0.5 mmol/L

`CC(=O)OC[C@H]1O[C@@H](Oc2ccc(C=O)cc2O)[C@H](OC(C)=O)[C@@H](OC(C)=O)[C@@H]1OC(C)=O` was tested, and the inhibition was “Active”.

Biological target: T1, Tyrosinase (Agaricus bisporus)
Assay: Irreversible inhibition of mushroom tyrosinase assessed as oxidation of L-DOPA at 0.8 mmol/L […]
Conditions: not given
How it was run: as §1

In the case of `CC(=O)OC[C@H]1O[C@@H](Oc2ccc(C=C3C(=O)NC(=O)NC3=O)cc2O)[C@H](OC(C)=O)[C@@H](OC(C)=O)[C@@H]1OC(C)=O`, the inhibition is reported as “Active”.

Reference: ChEMBL document CHEMBL1153055, “Synthesis and evaluation of 5-benzylidene(thio)barbiturate-beta-D-glycosides as mushroom tyrosinase inhibitors” (Bioorg Med Chem Lett, 2009)
